Laboratory results taken from paper PMC6635418 (Current Drug Delivery, 2019).
In brackets after ≈: the same amount, converted by molar mass. Blank lines part the entries; values can stand above or below the compound they belong to.

Experiments:
[1] = cited from earlier work
[2] = Pharmacokinetics of oral topotecan with or without chrysin formulations in rats; assay type: in vivo
In short: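 Male Sprague-Dawley rats (250-290 g), fasted 12 h, n=3 per group. Oral BCRP substrate (10 mg/kg in saline) given alone or with test compound, free or as solid dispersion (100 mg/kg equivalent in 0.5% methylcellulose/5% PEG). Femoral arterial plasma analysed by HPLC-fluorescence (ex 350/em 527 nm), 10-1000 ng/mL. Noncompartmental: trapezoidal AUC, observed Cmax/Tmax. ANOVA with Dunnett's test.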

[3] = Solubility study in distilled water; assay type: physicochemical
In short: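 Each formulation, equivalent to 1 mg test compound, stirred in 1 mL distilled water at 600 rpm for 24 h at room temperature. Centrifuged at 13,000 rpm for 10 min and filtered through 0.45 µm. Filtrate diluted in ethanol and quantified by C18 HPLC-UV at 267 nm against a 0.5-20 µg/mL calibration. n=3, mean±SD.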

[4] = tested on: breast cancer resistance protein (BCRP); details: read-out: IC50 against mitoxantrone efflux; BCRP inhibition; cited from earlier work
[5] = male, Sprague-Dawley, rat, plasma, po, 10 mg/kg

Compound: CCCCCCCCCCCCOCCOCCOCCOCCO [Brij®L4, polyoxyethylene (4) lauryl ether]
critical micelle concentration (CMC) [1]: 0.00097 %, w/v

effect on oral exposure of topotecan ([2]; rats, oral, versus topotecan only): no effect
solubility at 24 h [3]: 3.04 ± 0.19 µg/mL (≈ 11.9 µM)
Compound: O=c1cc(-c2ccccc2)oc2cc(O)cc(O)c12 [chrysin (untreated drug), 5,7-dihydroxyflavone]
IC50 [4]: 390 ± 130 nM

AUC [2, 5]: 578 ± 37.2 ng·h/mL
Cmax [2, 5]: 109 ± 44.5 ng/mL
Tmax [2, 5]: 1.3 ± 0.66 h
Compound: CC[C@@]1(O)C(=O)OCc2c1cc1n(c2=O)Cc2cc3c(CN(C)C)c(O)ccc3nc2-1 [Control (Topotecan Only), topotecan]
